In the library only some 1.8% were active in any assay of this set; here they are far more common.
Tb MetRS inh: blocks T. brucei methionyl-tRNA synthetase activity | purified T. brucei MetRS, ATP depletion, Kinase-Glo luminescence | inhibition, % at 11.9 µM | 360,000 tested, 0.4% active;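 active means inhibition above a per-plate cutoff of the control wells' mean inhibition plus 3 SD, cut at about 5.5% in these data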
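assay system = parasite MetRS enzyme | timing = 15 min preincubation, 2 h reaction, all 25 °C | evaluation = percent inhibition relative to median high and low control wells | medium = HEPES buffer containing pyrophosphatase, BSA, spermine, DTT | compound = single dose, 11.9 µM final nominal, 0.9% final DMSO | detection = Kinase-Glo luminescence, ATP depletion format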
hiPSC survival: enhancers of human iPSC single-cell survival; hiPSC single-cell survival, ATPlite luminescence; 100% = ROCK inhibitor wells, 0% = DMSO; survival enhancement, % at 20 µM; 360,000 tested, 0.044% active; AID 602274; in the data active means survival enhancement above about 18%;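 further: cells exposed to compounds for 16 hours before the ATP read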
MT1-MMP act inh: MT1-MMP (human) activation inhibition; P50281; 360,000 tested, 0.061% active; HT1080 RFP-PRO-GFP cells, GFP/RFP ratio fluorescence, overnight; percent of plate control window, DMSO zero; GFP/RFP ratio change, % at 20 µM;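 active means GFP/RFP ratio change of at least 30% with cell ATP level not reduced by more than half and red fluorescence within 50% of control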
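Compound: 20 µM single dose, 1% DMSO / System: HT1080 RFP-PRO-GFP cells / Controls: DMSO and RFP-L50D-GFP cell wells / Read-out basis: GFP/RFP fluorescence ratio / Schedule: overnight compound exposure at 37 °C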
E coli Lon inh: inhibits E. coli Lon protease | P0A9M0 | purified E. coli Lon protease, fluorescence polarization | inhibition, % at 7.94 µM | 360,000 tested, 0.42% active; in the data active means inhibition above about 13%, passing the limit was not always enough
Target sequence (P0A9M0 whole entry, looked up): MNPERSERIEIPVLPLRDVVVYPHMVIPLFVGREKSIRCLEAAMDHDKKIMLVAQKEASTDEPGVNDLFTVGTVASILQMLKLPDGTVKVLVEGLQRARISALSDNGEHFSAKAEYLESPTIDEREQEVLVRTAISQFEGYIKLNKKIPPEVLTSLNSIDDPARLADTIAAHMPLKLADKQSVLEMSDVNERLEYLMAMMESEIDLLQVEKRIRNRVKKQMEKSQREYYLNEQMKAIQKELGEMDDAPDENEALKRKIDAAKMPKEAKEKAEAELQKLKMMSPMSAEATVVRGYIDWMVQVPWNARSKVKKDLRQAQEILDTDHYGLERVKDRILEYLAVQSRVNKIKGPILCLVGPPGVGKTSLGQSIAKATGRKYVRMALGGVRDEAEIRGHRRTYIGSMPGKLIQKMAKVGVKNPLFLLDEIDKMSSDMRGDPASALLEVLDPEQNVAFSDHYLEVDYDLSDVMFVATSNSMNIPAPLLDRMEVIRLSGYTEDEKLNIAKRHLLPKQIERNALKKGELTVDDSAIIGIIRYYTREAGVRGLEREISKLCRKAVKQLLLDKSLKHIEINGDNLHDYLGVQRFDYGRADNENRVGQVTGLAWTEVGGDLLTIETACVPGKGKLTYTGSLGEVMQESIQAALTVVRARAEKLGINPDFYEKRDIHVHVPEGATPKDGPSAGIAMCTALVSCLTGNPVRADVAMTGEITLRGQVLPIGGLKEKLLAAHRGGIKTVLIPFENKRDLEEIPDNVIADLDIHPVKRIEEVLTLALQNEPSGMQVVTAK
SKN-1 block: blocks SKN-1 activity in C. elegans; 360,000 tested, 0.49% active; inhibition, % at 21.8 µM; AID 624304; C. elegans VP596 Pgst-4::GFP/RFP ratio, acrylamide-induced, 24 h;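 active means interference check ratio from 0.5 to 1.5 plus GFP to RFP signal ratio inhibition reaching or exceeding a fixed threshold, cut at about 30% in these data, passing the limit was not always enough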
PREPL inh: human PREPL enzyme inhibition. Q4J6C6. recombinant PREPL, fluorescence polarization activity-based probe. inhibition, % at 5.96 µM. 320,000 tested, 0.68% active; in the data active means inhibition above about 43%
TbMetRS confirm: Trypanosoma brucei MetRS inhibition confirmed. inhibition, % at 11.9 µM. T. brucei MetRS enzyme, luminescence (ATP depletion). shares compounds with Tb MetRS inh. 1,400 tested, 93% active; in the data active means inhibition above about 7%
Jurkat tox: kills Jurkat cells in T. brucei MetRS counterscreen | shares compounds with Tb MetRS inh | Jurkat cells viability, ATP luminescence | inhibition, % at 8.3 µM | 1,400 tested, 12% active | AID 624413; in the data active means inhibition above about 15%
TbMetRS FP orth: orthogonal test for Trypanosoma brucei MetRS inhibitors | shares compounds with Tb MetRS inh | purified T. brucei MetRS, fluorescence polarization | inhibition, % at 11.9 µM | 1,400 tested, 44% active | AID 651607; in the data active means inhibition above about 17%
Of the large screens only hits and unclear results are named; the others gave an inactive call (follow-up assays come after a bar, where shown).

CN(C)c1ncnc2c1NC1=C(S2)C(=NCCCC(=O)O)CC(C)(C)C1	none
O=C(CCCOc1ccc(Cl)cc1Cl)N1CCN(c2ccccn2)CC1	Tb MetRS inh 12 | TbMetRS confirm 20 | Jurkat tox inactive | TbMetRS FP orth inactive
CCOC(=O)N1CCN(C(=O)c2cc3c(-c4cccc(OC)c4)nn(C)c3s2)CC1	none
Cc1cccc(NC(=O)NNC(=O)c2cc(-c3ccccc3Cl)nc3ccccc23)c1	none
c1ccc(-n2cnc3cc(NCc4ccncc4)ccc32)cc1	none
COc1ccc(N2CCN(C(=O)C(=O)c3c[nH]c4ccccc34)CC2)cc1	none
COc1ccc(Cl)cc1NC(=O)CSc1nnc(CNC(=O)c2cccs2)o1	none
O=S(=O)(c1ccc2nc(SCc3ccc(Cl)cc3)[nH]c2c1)N1CCOCC1	Tb MetRS inh 12 | TbMetRS confirm 18 | Jurkat tox inactive | TbMetRS FP orth 19
Cc1ccc2nc(C3CCCN(C(=S)Nc4ccccc4C)C3)[nH]c2c1 (centres undefined)	Tb MetRS inh 6.8 | TbMetRS confirm 46 | Jurkat tox inactive | TbMetRS FP orth 22
FC(F)(F)c1ccccc1Cc1c(-c2cccc(Br)c2)nc2c3ccccc3ccn12	none (no result: PREPL inh)
Cc1cccc(N2CCN(C(=O)CSc3nc4ccccc4nc3N3CC(C)OC(C)C3)CC2)c1C (centres undefined)	none
Nc1cc(=O)[nH]c(SCC(=O)Nc2ccc3c(c2)CCC3)n1	none
COC(=O)c1cc(-c2ccc(Cl)cc2Cl)n[nH]1	Tb MetRS inh 12 | TbMetRS confirm 29 | Jurkat tox inactive | TbMetRS FP orth 18
COc1cccc(C(C)(O)c2nc(-c3cccc(C#N)c3)cs2)c1 (centres undefined)	none (no result: PREPL inh)
Clc1ccc(OCc2nnc3n2CCCCC3)c(Cl)c1	Tb MetRS inh 16.2 | TbMetRS confirm 35.7 | Jurkat tox inactive | TbMetRS FP orth 17.7
O=C(C(=O)N1CCN(c2ccccc2F)CC1)c1c[nH]c2ccccc12	Tb MetRS inh 7.3 | TbMetRS confirm 11 | Jurkat tox inactive | TbMetRS FP orth inactive
Nc1c(N=Nc2ccccc2F)c(=O)[nH]n1-c1ccccc1	none
CN(C)c1ccc(-c2[nH][nH]c(=O)c2NC(=O)c2ccc3ccccc3n2)cc1	Tb MetRS inh 13 (no result: PREPL inh) | TbMetRS confirm inactive | Jurkat tox inactive | TbMetRS FP orth inactive
Cc1cccc(C(=O)N2CCN(Cc3ccc4c(c3)OCO4)CC2)c1	none
CC1(C)C2CCC1(CS(=O)(=O)NCc1ccc(Cl)cc1Cl)C(=O)C2 (centres undefined)	Tb MetRS inh 7.6 | TbMetRS confirm 21 | Jurkat tox inactive | TbMetRS FP orth inactive
Cc1cc(C)nc(NS(=O)(=O)c2ccc(NC(=O)Nc3ccccc3F)cc2)n1	Tb MetRS inh 7.3 | TbMetRS confirm 16 | Jurkat tox inactive | TbMetRS FP orth inactive
N#Cc1ccc(CSc2nnc(Nc3ccccc3)s2)cc1	Tb MetRS inh 52 | TbMetRS confirm 64 | Jurkat tox inactive | TbMetRS FP orth 39
Nc1cc(C(=O)OCC(=O)NCCCc2ccccc2)ccc1Cl	Tb MetRS inh 9.0 | TbMetRS confirm 18 | Jurkat tox inactive | TbMetRS FP orth inactive
O=C(CSc1ccccc1)Nc1ccc(-c2nc3ccccc3[nH]2)cc1	none
CCN(CC(=O)Nc1ccc(OC)cc1)C(=O)c1ccc2c(c1)NC(=O)C(C)S2 (centres undefined)	Tb MetRS inh 18 | TbMetRS confirm 48 | Jurkat tox inactive | TbMetRS FP orth 24
N#Cc1ccccc1CSc1ccc(-c2nc3ccccc3[nH]2)cn1	Tb MetRS inh 11 | TbMetRS confirm 24 | Jurkat tox inactive | TbMetRS FP orth 21
CC(C)CC(=O)NCCNC(=O)c1cc(OCC(F)(F)F)ccc1OCC(F)(F)F	none
O=C(CCCOc1ccc(Cl)cc1Cl)N/N=C/c1ccco1	Tb MetRS inh 17 | TbMetRS confirm 52 | Jurkat tox inactive | TbMetRS FP orth 57
C=CCn1c(NC(=O)c2ccccc2Cl)c(C#N)c2nc3ccccc3nc21	Tb MetRS inh 6.8 | TbMetRS confirm inactive | Jurkat tox inactive | TbMetRS FP orth inactive
CCOc1cc2c(cc1C(C)(C)C)NC(=O)CS2	none
CC(C)C[C@H]1CN([C@@H](Cc2ccccc2)CN2CCC[C@@H]2CN2C(=O)C(=O)NC[C@@H]2Cc2ccccc2)C(=O)C(=O)N1CC1CCCCC1	none (no result: PREPL inh)
N#C/C(=C\c1ccc(OCc2ccccc2)cc1)C(=O)Nc1nc2c(s1)CCN(Cc1ccccc1)C2	none
CCN(C(=O)COC(=O)CC(C)c1ccccc1)c1c(N)n(Cc2ccccc2)c(=O)[nH]c1=O (centres undefined)	none
Cc1ccc(C2=NC3(CCCC3)NC2=S)cc1	none
CCc1ccc(C(=O)NNc2cc(Cl)cc(Cl)c2)cc1	Tb MetRS inh 15 | TbMetRS confirm 39 | Jurkat tox inactive | TbMetRS FP orth 19
CN(CCc1nc2ccc(Cl)cc2[nH]1)Cc1nc(CC2CC2)no1	Tb MetRS inh 42 | TbMetRS confirm 62 | Jurkat tox inactive | TbMetRS FP orth 28
CCOC(=O)c1cccc(NC(=O)Cn2c(CC(=O)NC)nc3ccccc32)c1	Tb MetRS inh 79 | TbMetRS confirm 88 | Jurkat tox inactive | TbMetRS FP orth 71
O=C(/C=C/c1ccc(Br)cc1)NC(=O)c1ccccc1O	Tb MetRS inh 7.2 | TbMetRS confirm 8.8 | Jurkat tox inactive | TbMetRS FP orth inactive
COc1ccc(C(=O)N/C(=C\c2cccs2)c2nc3ccccc3[nH]2)cc1OC	Tb MetRS inh 8.2 | TbMetRS confirm 16 | Jurkat tox inactive | TbMetRS FP orth inactive
CCCCNc1nc(NCc2ccccc2)nc2ccccc12	Tb MetRS inh 10 (no result: PREPL inh) | TbMetRS confirm 22 | Jurkat tox 62 | TbMetRS FP orth inactive
O=C(C[C@@H]1C/C=C\C[C@H](Cc2ccc(F)cc2)C(=O)OC[C@@H](Cc2c[nH]c3ccccc23)NC1=O)NCCO	none
COC(=O)/C=C1\OCc2cc(OCc3ccccc3)ccc21	none (no result: hiPSC survival, E coli Lon inh, PREPL inh)
Cc1ccnc(SCC(=O)Nc2cc(C)on2)n1	none
O=C(CSc1nnc(CSc2nc3ccccc3s2)o1)NC1CCCCC1	none
CCNC(=O)Nc1cc(S(=O)(=O)N2CCOCC2)ccc1N1CCCCC1	none (no result: PREPL inh)
CCCCCCCCC1=NCCc2c1[nH]c1ccccc21	Tb MetRS inh 49 | TbMetRS confirm 70 | Jurkat tox 33 | TbMetRS FP orth 47
O=C(CCCOc1ccc(Cl)cc1Cl)N/N=C/c1ccccc1	Tb MetRS inh 12 | TbMetRS confirm 39 | Jurkat tox inactive | TbMetRS FP orth 34
Cc1[nH]c2ccc(Br)cc2c(=O)c1CN1CCCCC1	Tb MetRS inh 34 | TbMetRS confirm 55 | Jurkat tox inactive | TbMetRS FP orth 27
CCCNC(=O)C1(C)CCCN(CC(=O)c2ccccc2OC)C1 (centres undefined)	none (no result: PREPL inh)
